Residues, ends and D or L forms follow the SMILES beside them. *: point of attachment. NHCH(iBu)2 = CC(C)CC(CC(C)C)N*; X1 = CC(C)CCOC[C@H](CC(C)C)N*; X10 = CCCOC[C@H](CC(C)C)N*; X12 = CCCC[C@H](CC(C)C)N*; X2 = CCCCC(CCCC)N*
Legend:
[1] = target: Gastrin-releasing peptide receptor (Mus musculus, UniProt P21729); experiment: Compound was evaluated for mitogenic inhibition against Swiss 3T3 murine fibroblast cells.
Method in brief: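 Swiss 3T3 monolayers grown to confluence, then serum-starved in serum-free DMEM for 48 h. Antagonist added together with 3 nM N-acetyl-GRP-20-27 amide and 23 nM [3H]thymidine. After a further 48 h, cells detached with trypsin/5 mM EDTA and filter-harvested; [3H]thymidine uptake measured. IC50 is the mean of at least two independent experiments.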

[2] = Compound was evaluated for mitogenic inhibition against Swiss 3T3 murine fibroblast cells.

Gastrin-releasing peptide receptor, sequence (P21729 whole entry): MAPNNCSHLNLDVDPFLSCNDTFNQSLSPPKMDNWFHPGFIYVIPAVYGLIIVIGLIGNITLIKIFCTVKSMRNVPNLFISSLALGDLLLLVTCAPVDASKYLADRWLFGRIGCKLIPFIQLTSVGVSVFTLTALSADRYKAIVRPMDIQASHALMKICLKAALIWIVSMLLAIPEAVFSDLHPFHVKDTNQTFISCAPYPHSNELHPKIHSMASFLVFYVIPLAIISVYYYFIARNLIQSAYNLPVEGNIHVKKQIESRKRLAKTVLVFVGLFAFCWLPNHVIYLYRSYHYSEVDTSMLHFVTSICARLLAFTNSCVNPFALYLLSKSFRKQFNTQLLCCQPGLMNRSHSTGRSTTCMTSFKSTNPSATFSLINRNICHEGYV

## CC(=O)N[C@@H](Cc1c[nH]cn1)C(=O)N[C@@H](Cc1c[nH]c2ccccc12)C(=O)N[C@@H](C)C(=O)N[C@H](C(=O)NCC(=O)N[C@@H](Cc1c[nH]cn1)C(=O)N[C@H](COCCC(C)C)CC(C)C)C(C)C [2-{2-[2-[2-Acetylamino-3-(3H-imidazol-4-yl)-propionylamino]-3-(1H-indol-3-yl)-propionylamino]-propionylamino}-N-({2-(3H-imidazol-4-yl)-1-[3-methyl-1-(3-methyl-butoxymethyl)-butylcarbamoyl]-ethylcarbamoyl}-methyl)-3-methyl-butyramide] (Ac-HWAVGH-X1)
[1]
  IC50: 32 nM

## CCCCC(CCCC)NC(=O)[C@H](Cc1cnc[nH]1)NC(=O)CNC(=O)[C@@H](NC(=O)[C@H](C)NC(=O)[C@H](Cc1c[nH]c2ccccc12)NC(=O)[C@H](Cc1cnc[nH]1)NC(C)=O)C(C)C [2-{2-[2-[2-Acetylamino-3-(3H-imidazol-4-yl)-propionylamino]-3-(1H-indol-3-yl)-propionylamino]-propionylamino}-N-{[1-(1-butyl-pentylcarbamoyl)-2-(3H-imidazol-4-yl)-ethylcarbamoyl]-methyl}-3-methyl-butyramide] (Ac-HWAVGH-X2)
[2]
  IC50: 11 nM

## CC(=O)N[C@@H](Cc1cnc[nH]1)C(=O)N[C@@H](Cc1c[nH]c2ccccc12)C(=O)N[C@@H](C)C(=O)N[C@H](C(=O)NCC(=O)N[C@@H](Cc1cnc[nH]1)C(=O)NC(CC(C)C)CC(C)C)C(C)C [2-{2-[2-[2-Acetylamino-3-(3H-imidazol-4-yl)-propionylamino]-3-(1H-indol-3-yl)-propionylamino]-propionylamino}-N-{[2-(3H-imidazol-4-yl)-1-(1-isobutyl-3-methyl-butylcarbamoyl)-ethylcarbamoyl]-methyl}-3-methyl-butyramide] (Ac-HWAVGH-{NHCH(iBu)2})
[2]
  IC50: 8 nM

## CCCC[C@H](CC(C)C)NC(=O)[C@H](Cc1cnc[nH]1)NC(=O)CNC(=O)[C@@H](NC(=O)[C@H](C)NC(=O)[C@H](Cc1c[nH]c2ccccc12)NC(=O)[C@H](Cc1cnc[nH]1)NC(C)=O)C(C)C [2-{2-[2-[2-Acetylamino-3-(3H-imidazol-4-yl)-propionylamino]-3-(1H-indol-3-yl)-propionylamino]-propionylamino}-N-{[2-(3H-imidazol-4-yl)-1-(1-isobutyl-pentylcarbamoyl)-ethylcarbamoyl]-methyl}-3-methyl-butyramide] (Ac-HWAVGH-X12)
[2]
  IC50: 3 nM

## CCCOC[C@H](CC(C)C)NC(=O)[C@H](Cc1c[nH]cn1)NC(=O)CNC(=O)[C@@H](NC(=O)[C@H](C)NC(=O)[C@H](Cc1c[nH]c2ccccc12)NC(=O)[C@H](Cc1c[nH]cn1)NC(C)=O)C(C)C [2-{2-[2-[2-Acetylamino-3-(3H-imidazol-4-yl)-propionylamino]-3-(1H-indol-3-yl)-propionylamino]-propionylamino}-N-{[2-(3H-imidazol-4-yl)-1-(3-methyl-1-propoxymethyl-butylcarbamoyl)-ethylcarbamoyl]-methyl}-3-methyl-butyramide] (Ac-HWAVGH-X10)
[1]
  IC50: 18 nM
